Measurements from ChEMBL document CHEMBL1138519, “Modulating retinoid X receptor with a series of (E)-3-[4-hydroxy-3-(3-alkoxy-5,5,8,8-tetramethyl-5,6,7,8-tetrahydronaphthalen-2-yl)phenyl]acrylic acids and their 4-alkoxy isomers” (J Med Chem, 2009).
Activity calls are given as the source filed them. The calls are words filed in the database; no cut-off is given here.

Tests used:
[1] = target: T1, Retinoic acid receptor alpha/Retinoid X receptor alpha (Homo sapiens) (UniProt P10276+P19793); test: Activity at RARalpha/RXRalpha ligand binding domain assessed as stabilization of RXR helix H12 by fluorescence anisotropy in presence of up to 10 uM coactivator peptide TIF-NR2; type: protein-complex assay
How it was run: (§1)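 Heterodimer (0.120 µM, dye on the RXRα C-terminus) with 10 µM ligand. Anisotropy was read at excitation 470 nm and emission 530 nm, with at least three independent measurements.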

[2] = target: T2, Retinoic acid receptor RXR-beta (Homo sapiens) (UniProt P28702); test: Activity at Gal4-tagged human RXRbeta receptor expressed in human HeLa cells assessed as relative transcriptional activity by luciferase reporter assay relative to CD3254; type: cell-based; parameters: concentration or dose not given beside the values
T2 sequence (whole entry): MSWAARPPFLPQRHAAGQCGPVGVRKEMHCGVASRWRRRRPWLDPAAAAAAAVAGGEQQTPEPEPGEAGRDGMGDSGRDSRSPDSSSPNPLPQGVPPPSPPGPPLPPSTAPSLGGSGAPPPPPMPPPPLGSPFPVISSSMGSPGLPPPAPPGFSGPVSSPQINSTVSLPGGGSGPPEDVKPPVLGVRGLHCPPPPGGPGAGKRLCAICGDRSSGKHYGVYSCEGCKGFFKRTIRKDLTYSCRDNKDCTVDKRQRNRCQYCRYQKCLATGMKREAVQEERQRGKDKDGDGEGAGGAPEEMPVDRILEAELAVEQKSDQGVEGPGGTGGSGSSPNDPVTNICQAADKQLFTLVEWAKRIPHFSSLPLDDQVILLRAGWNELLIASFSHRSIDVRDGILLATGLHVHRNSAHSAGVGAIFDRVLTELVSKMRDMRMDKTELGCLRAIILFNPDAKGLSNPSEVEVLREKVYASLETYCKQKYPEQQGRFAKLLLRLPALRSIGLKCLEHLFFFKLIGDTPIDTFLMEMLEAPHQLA
How it was run: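 HeLa cells stably carrying a Gal4-hRXRβ chimera (RXRβ LBD fused to the GAL4 DBD) and a (Gal4)5-β-globin-luciferase reporter. Cells were grown in DMEM with 5% FCS plus G418, puromycin, hygromycin and gentamycin. They were exposed to increasing compound concentrations for 16 h at 37 °C and 5% CO2, then washed, lysed, and read for luciferase luminescence (RLU).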

[3] = target: T2, Retinoic acid receptor RXR-beta (Homo sapiens); test: Antagonist activity at Gal4-tagged human RXRbeta receptor expressed in human HeLa cells assessed as inhibition of CD3254-induced transcription at >=10 uM by luciferase reporter assay; type: functional, cell-based
How it was run: (§2)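 Gal4-hRXRβ/(Gal4)5-β-globin-luciferase HeLa reporter cells, maintained in DMEM with 5% FCS and selection antibiotics. Cells were co-treated for 16 h at 37 °C with 3 nM of the reference RXR agonist and increasing compound concentrations. After lysis, luciferase was read as RLU to measure antagonism of agonist-induced transcription.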

[4] = target: T1, Retinoic acid receptor alpha/Retinoid X receptor alpha (Homo sapiens); test: Activity at RARalpha/RXRalpha ligand binding domain assessed as stabilization of RXR helix H12 by fluorescence anisotropy; type: protein-complex assay
How it was run: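 RARα-RXRα LBD heterodimer, 0.120 µM, carrying a fluorescent dye attached to the RXRα C-terminus. Steady-state anisotropy was read with excitation at 470 nm and emission at 530 nm, with ligand at saturating concentration. At least three independent measurements were made per sample.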

[5] = target: T2, Retinoic acid receptor RXR-beta (Homo sapiens); test: Antagonist activity at Gal4-tagged human RXRbeta receptor expressed in human HeLa cells assessed as inhibition of CD3254-induced transcription at 1 uM by luciferase reporter assay; type: functional, cell-based; how it was run: as §2
[6] = target: T1, Retinoic acid receptor alpha/Retinoid X receptor alpha (Homo sapiens); test: Activity at RARalpha/RXRalpha ligand binding domain assessed as stabilization of RXR helix H12 by fluorescence anisotropy in presence of 1 uM coactivator peptide TIF-NR2; type: protein-complex assay; how it was run: as §1

Structure (SMILES)	Activity [1]	Activity [2]	Activity [3]	Activity [4]	Activity [5]	Activity [6]
CCCCCCOc1cc2c(cc1-c1cc(/C=C/C(=O)O)ccc1O)C(C)(C)CCC2(C)C	inactive	–	–	–	–	–
CCOc1cc(-c2cc(/C=C/C(=O)O)ccc2O)cc2c1C(C)(C)CCC2(C)C	Active	> 10%	Active	inactive	–	–
CCCCCOc1cc2c(cc1-c1cc(/C=C/C(=O)O)ccc1O)C(C)(C)CCC2(C)C	inactive	inactive	–	inactive	Active	–
Cc1cc2c(cc1-c1cc(/C=C/C(=O)O)ccc1O)C(C)(C)CCC2(C)C	–	–	–	–	–	Active
COc1cc(-c2cc(/C=C/C(=O)O)ccc2O)cc2c1C(C)(C)CCC2(C)C	Active	> 30%	Active	inactive	–	–
CCCOc1cc(-c2cc(/C=C/C(=O)O)ccc2O)cc2c1C(C)(C)CCC2(C)C	Active	> 10%	Active	inactive	–	–
CCCCCCOc1cc(-c2cc(/C=C/C(=O)O)ccc2O)cc2c1C(C)(C)CCC2(C)C	Active	> 10%	Active	inactive	–	–
CCCCOc1cc(-c2cc(/C=C/C(=O)O)ccc2O)cc2c1C(C)(C)CCC2(C)C	Active	> 10%	Active	inactive	–	–
CCCCCOc1cc(-c2cc(/C=C/C(=O)O)ccc2O)cc2c1C(C)(C)CCC2(C)C	Active	> 10%	Active	inactive	–	–
